Measurements taken from PubChem BioAssay.
Activity calls are given as the source filed them.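 The calls were made as follows, unless noted: active = viability at or under a set limit in both replicates, limit being median viability minus 3 SD (cut at about 48% in these data, passing the limit was not always enough); inconclusive = at or under the limit in just one replicate; inactive = at or above the limit in both replicates.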

Assays:
[1] = Her2 expression decrease, cell viability multiplex – SKBR3 breast tumor cells, AlphaScreen, ATP viability, primary screen (AID 461;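 active = Her2 level under about 52% in both replicate screens, with viability over 70% of control, limit read from the data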;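 as to Her2 level: lower value means less Her2 protein in the cells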;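 as to viability: percent of carrier control wells set as 100% viability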); conditions: SKBR3 Her2 protein level, 18-24 h, measured here: SKBR3 viability, ATP luminescence, at 10 µM
[2] = molecular target: Receptor tyrosine-protein kinase erbB-2 (Homo sapiens) (UniProt P04626); assay: as above; conditions: 18-24 h, at 10 µM, stronger effect = lower value
Sequence of Receptor tyrosine-protein kinase erbB-2 (Homo sapiens) (P04626 whole entry, looked up): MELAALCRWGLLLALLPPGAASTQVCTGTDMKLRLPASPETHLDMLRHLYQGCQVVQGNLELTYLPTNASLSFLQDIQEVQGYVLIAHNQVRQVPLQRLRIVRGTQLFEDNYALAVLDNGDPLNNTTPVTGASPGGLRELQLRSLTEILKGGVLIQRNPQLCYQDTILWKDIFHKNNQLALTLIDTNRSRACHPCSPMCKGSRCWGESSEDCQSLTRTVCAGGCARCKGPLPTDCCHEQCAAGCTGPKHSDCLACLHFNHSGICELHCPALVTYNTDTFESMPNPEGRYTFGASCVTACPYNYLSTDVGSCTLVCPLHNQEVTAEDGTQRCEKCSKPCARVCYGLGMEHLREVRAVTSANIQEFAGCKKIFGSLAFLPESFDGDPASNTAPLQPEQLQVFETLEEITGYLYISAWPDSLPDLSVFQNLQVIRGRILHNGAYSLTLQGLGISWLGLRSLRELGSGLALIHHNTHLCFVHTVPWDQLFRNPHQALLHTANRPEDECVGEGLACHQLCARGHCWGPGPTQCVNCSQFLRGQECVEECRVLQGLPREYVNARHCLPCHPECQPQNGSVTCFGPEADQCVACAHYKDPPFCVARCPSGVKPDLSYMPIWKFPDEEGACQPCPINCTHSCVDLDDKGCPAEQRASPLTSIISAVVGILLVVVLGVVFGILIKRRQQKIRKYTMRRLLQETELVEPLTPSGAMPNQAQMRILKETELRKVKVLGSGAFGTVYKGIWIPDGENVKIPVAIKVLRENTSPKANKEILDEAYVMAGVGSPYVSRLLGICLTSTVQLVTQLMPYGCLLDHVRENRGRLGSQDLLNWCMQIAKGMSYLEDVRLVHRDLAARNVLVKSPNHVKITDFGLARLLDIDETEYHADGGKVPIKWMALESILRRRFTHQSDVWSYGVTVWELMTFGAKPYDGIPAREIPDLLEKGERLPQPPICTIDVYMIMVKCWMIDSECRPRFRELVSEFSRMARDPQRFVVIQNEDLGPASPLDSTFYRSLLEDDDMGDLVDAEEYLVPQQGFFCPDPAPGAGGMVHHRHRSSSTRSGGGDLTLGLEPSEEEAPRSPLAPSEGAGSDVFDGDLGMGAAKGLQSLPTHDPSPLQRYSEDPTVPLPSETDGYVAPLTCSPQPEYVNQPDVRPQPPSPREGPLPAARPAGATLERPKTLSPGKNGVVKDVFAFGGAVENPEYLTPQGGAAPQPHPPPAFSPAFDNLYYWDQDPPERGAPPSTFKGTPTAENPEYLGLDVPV

[3] = reduced viability of SK-BR-3 breast cancer cells – cell-based, 24 h, human, pilot screen (AID 572;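 active = viability at or below 10% of carrier control in both of two separate runs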;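 also: compound exposure lasted between 18 and 24 h rather than exactly 24 h; 100% = carrier-treated control wells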); conditions: SK-BR-3 viability, CellTiter-Glo luminescence, at 10 µM, stronger effect = lower value
[4] = HUVEC growth inhibition – cell-based, human, primary screen (AID 575;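 active = viability at or below 30% in both replicate assays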;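 also: 100% = median of untreated cell wells with 0.1% DMSO on each plate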); conditions: HUVEC proliferation, CellTiter-Glo luminescence, 72 h; at 10 µM; stronger effect = lower value
Method in brief: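 system = HUVEC primary cells | amount = 1250 cells/well | buffer or medium = supplemented EBM, 2% fetal bovine serum | dosing = single-point 10 µM, DMSO 0.1% final | times = 72 h compound incubation | detection = CTG luminescence | read-out = % viability relative to median vehicle-well signal on each plate | control set = vehicle and MePR control wells | format = collagen-coated 384-well format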

[5] = H69AR cell proliferation blockers – human, duplicate replicates, primary screen (AID 580); conditions: H69AR lung tumor cells viability, ATP luminescence, 72 h; at 10 µM; stronger effect = lower value;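 also: 100% = mean luminescence of untreated wells and 0% = no signal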
[6] = MRP1 drug-resistance reversers in H69AR cells – cell-based, doxorubicin co-treatment, pilot screen (AID 601;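 active = viability loss from added drug above about 55%, and viability with drug at most 40%, in both replicates, limit read from the data, passing the limit was not always enough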); conditions: CellTiter-Glo, 72 h, at 10 µM; for differential viability (reversal): stronger effect = higher value
[7] = yeast transport mutant growth inhibition pilot in 384-well plates, post-Golgi transport modulator project (AID 636; in the data active = inhibition above about 31%); conditions: absorbance 615 nm, about 18 h, stronger effect = higher value
[8] = growth suppression of yeast trafficking mutant, preliminary HTS, modulators of trafficking downstream of Golgi apparatus project, 1536-format plate, OD 615 nm (AID 637; in the data active = inhibition above about 30%); conditions: yeast transport mutant growth, absorbance 615 nm, 18 h; stronger effect = higher value
[9] = H69AR cells + 2 uM doxorubicin, measured here: viability with 2 uM doxorubicin, stronger effect = lower value
[10] = H69AR cells, compound alone cytotoxicity

Compound	viability [1] [%]	Her2 level [2]	viability [3]	viability [4]	viability [5]	differential viability (reversal) ([6]; H69AR cells + 2 uM doxorubicin)	viability [6, 9] [%]	viability [6, 10] [%]	inhibition [7]	inhibition [8]
O=S(=O)(c1ccc2nc(Cc3cccc(C(F)(F)F)c3)[nH]c2c1)N1CCOCC1	104	91% (inactive)	104% (inactive)	67.9% (inactive)	82.9% (inactive)	3.53% (inactive)	79.4	82.9	-1.69% (inactive)	-0.16% (inactive)
O=C(CCCc1cccs1)Nc1nc2c(s1)CCCC2	86.5	74% (inactive)	86.5% (inactive)	55.3% (inactive)	84.5% (inactive)	2.73% (inactive)	81.7	84.5	-9.19% (inactive)	0.82% (inactive)
Cc1cccc(C(=O)N2CCC(n3nnc4cc(F)ccc43)CC2)c1	95	113% (inactive)	95% (inactive)	92.6% (inactive)	86.4% (inactive)	-3.98% (inactive)	90.4	86.4	-3.21% (inactive)	2.67% (inactive)
COCCOC(=O)C1=C(N)OC2=C(C(=O)CC(C)(C)C2)C1c1cccnc1 (stereo not given)	76	101% (inactive)	76% (inactive)	101% (inactive)	99% (inactive)	7.16% (inactive)	91.9	99	-5.95% (inactive)	-1.31% (inactive)
CCCCN(Cc1cc2cc(OC)ccc2[nH]c1=O)C(=O)COc1ccccc1	73	79% (inactive)	73% (inactive)	108% (inactive)	93.6% (inactive)	-4.48% (inactive)	98.1	93.6	-0.13% (inactive)	0.82% (inactive)
CCOC(=O)C1CCCN(c2cc(=O)n(Cc3ccc(F)cc3)c(=O)[nH]2)C1 (stereo not given)	92	87% (inactive)	92% (inactive)	92.6% (inactive)	97.2% (inactive)	3.08% (inactive)	94.1	97.2	-4.67% (inactive)	0.33% (inactive)
O=C(Nc1ccc(-c2noc(-c3cccs3)n2)cc1)c1cccnc1	74.5	93% (inactive)	74.5% (inactive)	54% (inactive)	32.9% (active)	-46.6% (inactive)	79.5	32.9	-0.81% (inactive)	-8.69% (inactive)
Cc1ccc(-n2c(=O)[nH]c3c(C(N)=O)nc(CC(C)C)nc32)cc1	105	106% (inactive)	105% (inactive)	89% (inactive)	72.6% (inactive)	-18.6% (inactive)	91.2	72.6	-2.76% (inactive)	5.57% (inactive)
CCN(C#N)c1nc(NC(C)C)nc(NC(C)C)n1	96.5	93% (inactive)	96.5% (inactive)	97.6% (inactive)	93.6% (inactive)	4.81% (inactive)	88.8	93.6	-4.46% (inactive)	-7.17% (inactive)
Cc1nc(-c2cnn(-c3ccccc3)c2)c2cc(C)oc2n1	74.5	76% (inactive)	74.5% (inactive)	67.2% (inactive)	90.7% (inactive)	3.27% (inactive)	87.4	90.7	-2.11% (inactive)	3.28% (inactive)
O=C(CN1C(=O)c2ccccc2C1=O)NCC1COc2ccccc2O1 (stereo not given)	98	110% (inactive)	98% (inactive)	95.1% (inactive)	102% (inactive)	5.31% (inactive)	97.1	102	2.11% (inactive)	12.5% (inactive)
Cc1ccc(-c2nnc(N(C)C(=O)c3ccccn3)s2)cn1	133	94.5% (inactive)	133% (inactive)	90.9% (inactive)	103% (inactive)	20.9% (inactive)	82.3	103	-6.85% (inactive)	-4.6% (inactive)
COC(=O)Nc1ccccc1C(=O)N1CCCCC1	100	93% (inactive)	100% (inactive)	95.8% (inactive)	99% (inactive)	6.15% (inactive)	92.9	99	-5.33% (inactive)	-0.49% (inactive)
CSCC[C@@H](Nc1nc(-c2ccccc2)nc2c1oc1ccccc12)C(=O)O	91	75% (inactive)	91% (inactive)	84.2% (inactive)	93.8% (inactive)	-1.28% (inactive)	95.1	93.8	-7.43% (inactive)	-0.82% (inactive)
COC(=O)c1ccccc1NS(=O)(=O)c1ccc(F)cc1	120	83.5% (inactive)	120% (inactive)	104% (inactive)	102% (inactive)	13.1% (inactive)	88.4	102	-7.26% (inactive)	-3.49% (inactive)
C=CCOC(=O)CCC(=O)Nc1cc(OC)nc(OC)n1	112	112% (inactive)	112% (inactive)	92.1% (inactive)	90.8% (inactive)	0.705% (inactive)	90.1	90.8	-3.07% (inactive)	8.73% (inactive)
